Measured values published in ChEMBL document CHEMBL5236552, “Discovery of Soticlestat, a Potent and Selective Inhibitor for Cholesterol 24-Hydroxylase (CH24H)” (J Med Chem, 2021).

Tests used:
[1] = molecular target: Cholesterol 24-hydroxylase (Homo sapiens, UniProt Q9Y6A2); assay: Inhibition of full length N-terminal his6-tagged human CH24H (28 to 494 residues) expressed in Escherichia coli DH5alpha using [14C] cholesterol as substrate preincubated for 15 mins followed by substrate addition and measured after 5 min in presence of beta-NADPH
Sequence of Cholesterol 24-hydroxylase (Q9Y6A2 whole entry, the tested form may be a part): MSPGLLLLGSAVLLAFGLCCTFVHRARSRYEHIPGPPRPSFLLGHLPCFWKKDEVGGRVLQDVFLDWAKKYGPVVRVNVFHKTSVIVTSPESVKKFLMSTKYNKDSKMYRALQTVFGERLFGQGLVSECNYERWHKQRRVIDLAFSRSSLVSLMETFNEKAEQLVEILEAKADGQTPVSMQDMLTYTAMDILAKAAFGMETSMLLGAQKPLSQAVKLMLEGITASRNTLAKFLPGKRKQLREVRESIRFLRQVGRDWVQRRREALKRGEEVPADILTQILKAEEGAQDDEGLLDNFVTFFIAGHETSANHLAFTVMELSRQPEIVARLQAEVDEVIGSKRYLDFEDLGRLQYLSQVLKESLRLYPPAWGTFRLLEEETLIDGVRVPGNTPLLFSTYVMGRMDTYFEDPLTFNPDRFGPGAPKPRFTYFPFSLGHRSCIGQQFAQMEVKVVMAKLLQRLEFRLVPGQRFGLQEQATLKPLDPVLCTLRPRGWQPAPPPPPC

[2] = molecular target: CYP3A4 (Homo sapiens, UniProt P08684); assay: Inhibition of CYP3A4 (unknown origin) at 10 uM using testosterone as substrate incubated for 60 mins by LC-MS/MS analysis relative to control; assay type: ADME; conditions: probe testosterone
Sequence of CYP3A4 (P08684 whole entry): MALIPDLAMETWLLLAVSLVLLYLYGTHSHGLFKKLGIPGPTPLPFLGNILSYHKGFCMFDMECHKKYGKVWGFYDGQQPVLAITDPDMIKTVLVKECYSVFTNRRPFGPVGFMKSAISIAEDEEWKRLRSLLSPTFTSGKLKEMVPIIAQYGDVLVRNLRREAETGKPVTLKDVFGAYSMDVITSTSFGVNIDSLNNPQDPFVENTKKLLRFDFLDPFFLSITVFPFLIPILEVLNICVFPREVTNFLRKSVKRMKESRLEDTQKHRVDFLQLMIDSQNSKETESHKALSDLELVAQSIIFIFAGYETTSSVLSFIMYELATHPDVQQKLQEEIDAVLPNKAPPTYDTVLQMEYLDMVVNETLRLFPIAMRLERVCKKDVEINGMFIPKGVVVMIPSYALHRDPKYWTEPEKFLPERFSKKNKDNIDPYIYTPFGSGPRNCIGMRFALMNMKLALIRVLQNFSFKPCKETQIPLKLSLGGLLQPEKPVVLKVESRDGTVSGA
Procedure, shortened: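 CYP3A4-expressing microsomes in 50 mmol/L phosphate buffer (pH 7.4) with an NADPH-generating system (MgCl2, β-NADP+, glucose-6-phosphate, G6P dehydrogenase). Testosterone was the substrate and test compound was 10 µmol/L, with final solvent at 0.5%. Incubated 60 min, stopped with acetonitrile, and 6β-hydroxytestosterone read by LC/MS/MS. Run in triplicate; reported as % activity remaining versus an inhibitor-free control.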

[3] = Metabolic stability in human liver microsome assessed as clearance at 1 uM incubated for 15 to 30 mins in presence of NADPH by LC-MS/MS analysis; assay type: ADME; conditions: liver microsomes, time 15-30 min, read-out: CLH
Procedure, shortened: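 Human liver microsomes (0.2 mg protein/mL) were mixed with compound (1 µM) in phosphate buffer (pH 7.4) and started with an NADPH-generating system. Incubated at 37 °C for 15 and 30 min, with zero-time samples as controls, then stopped with acetonitrile. Remaining compound in the supernatant was measured by LC/MS/MS.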

[4] = Inhibition of testosterone synthesis in human NCI-H295R cells at 10 uM by Enzyme immunoassay relative to control; assay type: functional
Procedure, shortened: (§1)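 H295R adrenocortical cells grown in DMEM/F12 with 2.5% Nu-serum and 1% ITS-plus, seeded at 5×10^4 per well for three nights, then primed two nights with 20 µM forskolin. Cells washed, then exposed overnight to compound in DMEM/F12 with 1% ITS-plus and 20 µM forskolin. Cortisol, testosterone, aldosterone and corticosterone in the supernatant measured by competitive EIA against a calibration curve; triplicate, mean ± SEM.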

[5] = molecular target: T1, Cytochrome P450 2C8 (Homo sapiens, UniProt P10632); assay: Inhibition of CYP2C8 (unknown origin) using amodiaquine as substrate incubated for 10 to 20 mins in presence of NADPH-generating system by LC-MS/MS analysis; assay type: ADME
T1 sequence (P10632 whole entry): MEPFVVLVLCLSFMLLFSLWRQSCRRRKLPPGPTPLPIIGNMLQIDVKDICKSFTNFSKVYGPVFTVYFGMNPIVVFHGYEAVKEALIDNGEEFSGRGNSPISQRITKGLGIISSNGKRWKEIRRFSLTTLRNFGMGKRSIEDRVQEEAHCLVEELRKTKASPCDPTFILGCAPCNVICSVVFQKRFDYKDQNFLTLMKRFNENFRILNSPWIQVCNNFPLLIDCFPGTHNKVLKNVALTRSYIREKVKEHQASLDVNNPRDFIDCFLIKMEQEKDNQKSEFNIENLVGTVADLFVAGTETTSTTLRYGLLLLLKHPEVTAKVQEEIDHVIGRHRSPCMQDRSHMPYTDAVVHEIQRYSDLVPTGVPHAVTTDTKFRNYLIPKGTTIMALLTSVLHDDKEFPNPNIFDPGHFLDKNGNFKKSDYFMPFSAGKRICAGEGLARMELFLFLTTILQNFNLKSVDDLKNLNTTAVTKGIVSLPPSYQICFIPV
Procedure, shortened: (§2)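 Recombinant CYP-expressing microsomes (CYP1A2, 2C8, 2C9, 2C19, 2D6, 3A4) in 50 mM phosphate buffer pH 7.4 with NADPH-generating system. Substrates: phenacetin, amodiaquine, tolbutamide, (S)-mephenytoin, bufuralol, testosterone, respectively. Test compounds at 1–100 µM final, 0.5% final solvent. Incubated 10–20 min at 37 °C in duplicate, stopped with acetonitrile. Metabolite peaks read by LC/MS/MS; activity given as % remaining versus no-inhibitor control.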

[6] = molecular target: Cytochrome P450 2C9 (Homo sapiens, UniProt P11712); assay: Inhibition of CYP2C9 (unknown origin) using tolbutamide as substrate incubated for 10 to 20 mins in presence of NADPH-generating system by LC-MS/MS analysis; assay type: ADME; procedure, shortened: as §2
Sequence of Cytochrome P450 2C9 (P11712 whole entry): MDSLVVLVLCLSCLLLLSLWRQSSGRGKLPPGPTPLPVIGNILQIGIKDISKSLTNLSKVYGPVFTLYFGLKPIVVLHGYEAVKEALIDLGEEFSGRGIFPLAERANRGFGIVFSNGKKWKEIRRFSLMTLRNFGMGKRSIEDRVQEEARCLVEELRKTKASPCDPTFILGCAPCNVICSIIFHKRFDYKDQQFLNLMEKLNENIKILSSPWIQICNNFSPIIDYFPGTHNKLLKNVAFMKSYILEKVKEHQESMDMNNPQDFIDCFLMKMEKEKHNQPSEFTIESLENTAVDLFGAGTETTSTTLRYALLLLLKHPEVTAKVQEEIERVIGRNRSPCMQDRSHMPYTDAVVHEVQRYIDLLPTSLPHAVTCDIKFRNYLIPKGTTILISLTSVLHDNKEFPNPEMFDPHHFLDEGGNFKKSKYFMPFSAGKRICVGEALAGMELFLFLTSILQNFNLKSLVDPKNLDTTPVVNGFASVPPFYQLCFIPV

[7] = test system: Mus musculus; assay: In vivo inhibition of […] CH24H in C57BL/6N mouse brain assessed as reduction in 24HC level at 10 mg/kg, po measured after 24 hrs relative to control; assay type: functional
Procedure, shortened: (§3)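 Female C57BL/6N mice, 7–8 weeks, 3 per group; single oral gavage in 0.5% aqueous methylcellulose (10 mL/kg) at 1, 3 or 10 mg/kg. Brains collected up to 24 h after dosing and homogenized in about 4-fold saline. 24HC extracted with acetonitrile/methanol/formic acid, quantified by UPLC on a C18 column at 40 °C, and expressed as % of control; mean + SD.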

[8] = Inhibition of cortisol synthesis in human NCI-H295R cells at 10 uM by Enzyme immunoassay relative to control; assay type: functional; procedure, shortened: as §1
[9] = Drug concentration in po dosed C57BL/6N mouse brain measured upto 24 hrs by LC-MS analysis; assay type: ADME, organism-based; conditions: in vivo, dose 1-10 mg/kg
Procedure, shortened: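 Female C57BL/6N mice, 7–8 weeks, 3 per group; single oral gavage at 1, 3 and 10 mg/kg in 0.5% aqueous methylcellulose (10 mL/kg). Brains taken at 0.5–24 h (from 0.25 h at 10 mg/kg) and homogenized in about 4-fold saline. Homogenate mixed with acetonitrile plus internal standard, centrifuged, and quantified by LC-MS/MS in MRM mode (m/z 374.20→183.10).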

[10] = Inhibition of corticosterone synthesis in human NCI-H295R cells at 10 uM by Enzyme immunoassay relative to control; assay type: functional; procedure, shortened: as §1
[11] = molecular target: Cytochrome P450 2D6 (Homo sapiens, UniProt P10635); assay: Inhibition of CYP2D6 (unknown origin) using bufuralol as substrate incubated for 10 to 20 mins in presence of NADPH-generating system by LC-MS/MS analysis
Sequence of Cytochrome P450 2D6 (P10635 whole entry): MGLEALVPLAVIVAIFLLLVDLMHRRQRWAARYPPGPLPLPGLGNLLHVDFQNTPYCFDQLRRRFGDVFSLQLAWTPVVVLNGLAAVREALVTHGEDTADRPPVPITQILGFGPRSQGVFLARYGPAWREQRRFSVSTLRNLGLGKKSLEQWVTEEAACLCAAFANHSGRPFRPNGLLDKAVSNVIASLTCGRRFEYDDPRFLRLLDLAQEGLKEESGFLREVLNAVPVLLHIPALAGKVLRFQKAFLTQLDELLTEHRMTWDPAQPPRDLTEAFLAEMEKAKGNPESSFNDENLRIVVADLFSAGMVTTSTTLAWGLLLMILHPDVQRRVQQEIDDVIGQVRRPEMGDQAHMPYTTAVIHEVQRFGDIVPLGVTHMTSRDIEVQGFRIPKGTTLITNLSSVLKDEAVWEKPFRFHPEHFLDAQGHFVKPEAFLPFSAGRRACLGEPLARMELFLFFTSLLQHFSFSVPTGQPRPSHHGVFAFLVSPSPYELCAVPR

[12] = molecular target: Cytochrome P450 2C19 (Homo sapiens, UniProt P33261); assay: Inhibition of CYP2C19 (unknown origin) using (S)-mephenytoin as substrate incubated for 10 to 20 mins in presence of NADPH-generating system by LC-MS/MS analysis
Sequence of Cytochrome P450 2C19 (P33261 whole entry): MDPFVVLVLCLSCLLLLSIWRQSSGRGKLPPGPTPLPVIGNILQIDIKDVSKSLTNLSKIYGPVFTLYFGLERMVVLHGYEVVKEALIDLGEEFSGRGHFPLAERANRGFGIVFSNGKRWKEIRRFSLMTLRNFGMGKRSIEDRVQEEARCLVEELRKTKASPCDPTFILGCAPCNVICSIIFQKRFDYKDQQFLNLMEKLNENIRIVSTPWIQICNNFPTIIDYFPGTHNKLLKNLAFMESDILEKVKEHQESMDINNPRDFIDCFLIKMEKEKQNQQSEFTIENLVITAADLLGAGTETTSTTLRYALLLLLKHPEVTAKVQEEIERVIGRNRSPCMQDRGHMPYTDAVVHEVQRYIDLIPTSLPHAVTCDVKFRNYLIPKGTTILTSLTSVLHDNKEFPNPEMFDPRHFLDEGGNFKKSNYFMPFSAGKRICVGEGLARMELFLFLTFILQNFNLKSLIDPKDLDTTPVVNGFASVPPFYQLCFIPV

[13] = Inhibition of aldosterone synthesis in human NCI-H295R cells at 10 uM by Enzyme immunoassay relative to control; assay type: functional; procedure, shortened: as §1
[14] = test system: Mus musculus; assay: In vivo inhibition of […] CH24H in po dosed C57BL/6N mouse brain assessed as reduction in 24HC level measured upto 24 hrs; assay type: functional, organism-based; conditions: dose 1-10 mg/kg; procedure, shortened: as §3
[15] = molecular target: T2, Cytochrome P450 1A2 (Homo sapiens, UniProt P05177); assay: Inhibition of CYP1A2 (unknown origin) using phenacetin as substrate incubated for 10 to 20 mins in presence of NADPH-generating system by LC-MS/MS analysis; assay type: ADME; procedure, shortened: as §2
T2 sequence (P05177 whole entry): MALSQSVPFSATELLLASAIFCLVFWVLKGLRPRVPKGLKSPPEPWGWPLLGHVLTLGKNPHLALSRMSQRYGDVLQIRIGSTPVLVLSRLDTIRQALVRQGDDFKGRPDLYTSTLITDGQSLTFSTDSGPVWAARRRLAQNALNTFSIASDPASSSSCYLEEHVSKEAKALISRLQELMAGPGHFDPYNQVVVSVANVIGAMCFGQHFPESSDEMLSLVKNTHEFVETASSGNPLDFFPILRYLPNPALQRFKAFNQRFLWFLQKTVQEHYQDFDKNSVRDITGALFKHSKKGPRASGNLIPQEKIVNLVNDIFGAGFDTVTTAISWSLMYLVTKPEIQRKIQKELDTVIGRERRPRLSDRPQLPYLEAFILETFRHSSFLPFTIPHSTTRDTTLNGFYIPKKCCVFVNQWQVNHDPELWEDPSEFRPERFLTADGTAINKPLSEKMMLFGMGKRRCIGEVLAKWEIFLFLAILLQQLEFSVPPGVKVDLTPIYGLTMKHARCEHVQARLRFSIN

[16] = test system: Mus musculus; assay: In vivo inhibition of […] CH24H in C57BL/6N mouse brain assessed as reduction in 24HC level at 3 mg/kg, po measured after 24 hrs relative to control; assay type: functional; procedure, shortened: as §3

Row | SMILES | IC50 [1] [nM] | inhibition at 1 h, 10 µM [2] [%] | other results
1 | O=C(c1cc(Cl)ccc1-c1ccncc1)N1CCC(O)(Cc2ccccc2)CC1 | 2.4 | 75 | –
2 | Cc1ccc(-c2ccncc2)c(C(=O)N2CCC(Cc3ccccc3)CC2)c1 | 110 | – | –
3 | O=C(c1ccccc1-c1ccncc1)N1CCC(O)(Cc2ccccc2)CC1 | 7.9 | 45 | microsomal CLint at 1 µM [3]: 120 µL/min/mg
4 | COC1(Cc2ccccc2)CCN(C(=O)c2cc(C)ccc2-c2ccncc2)CC1 | 74 | – | –
5 | O=C(c1ccccc1-c1ccncn1)N1CCC(O)(Cc2ccccn2)CC1 | 36 | 8.8 | microsomal CLint at 1 µM [3]: 9 µL/min/mg
6 | CCC1(O)CCN(C(=O)c2cc(C)ccc2-c2ccncc2)CC1 | 540 | – | –
7 | O=C(c1cccnc1-c1ccncn1)N1CCC(O)(Cc2ccccc2)CC1 | 19 | 13 | microsomal CLint at 1 µM [3]: 17 µL/min/mg
8 | O=C(c1ccccc1-c1ccncc1)N1CCC(O)(Cc2ccccn2)CC1 | 21 | 18 | microsomal CLint at 1 µM [3]: 22 µL/min/mg
9 | COC(=O)c1cc(C)ccc1-c1ccncc1 | 1900 | – | –
10 | Cc1ccc(-c2ccnc(C)c2)c(C(=O)N2CCC(O)(Cc3ccccc3)CC2)c1 | > 10000 | 60 | –
11 | Cc1ccc(-c2ccncc2)c(C(=O)N2CCN(C(=O)c3ccccc3)CC2)c1 | > 10000 | – | –
12 | Cc1ccccc1C1=NN(C(=O)c2ccncc2)C(C)(C)C1 | 60 | – | –
13 | O=C(c1cc(F)ccc1-c1ccncc1)N1CCC(O)(Cc2ccccc2)CC1 | 6.1 | 55 | –
14 | Cc1ccc(-c2ccncc2C)c(C(=O)N2CCC(O)(Cc3ccccc3)CC2)c1 | 4.9 | 91 | –
15 | O=C(c1cccnc1-c1ccncc1)N1CCC(O)(Cc2ccccn2)CC1 | 100 | 5.3 | –
16 | C[C@@H](c1ncncc1F)[C@](O)(Cn1cncn1)c1ccc(F)cc1F [VORICONAZOLE] | > 10000 | – | –
17 | Cc1ccc(-c2ccncc2)c(C(=O)N2CCC(O)(c3ccccc3)CC2)c1 | 1200 | – | –
18 | O=C(c1cccnc1-c1ccncc1)N1CCC(O)(Cc2ccccc2)CC1 [SOTICLESTAT] | 7.4 | 28 | inhibition at 10 µM [4]: -0.4%; IC50 [5]: 62000 nM; IC50 [6]: 19000 nM; inhibition in vivo at 10 mg/kg [7]: 33%; inhibition at 10 µM [8]: 0.2%; Drug uptake [9]: Dose-Dependent Effect; inhibition at 10 µM [10]: -6%; microsomal CLint at 1 µM [3]: 22 µL/min/mg; IC50 [11]: > 100000 nM; IC50 [12]: 14000 nM; inhibition at 10 µM [13]: -3.8%; inhibition [14]: Dose-Dependent Effect; IC50 [15]: > 100000 nM; inhibition in vivo at 3 mg/kg [16]: 25%
19 | O=C(c1ccncc1)N1N=C(c2ccccc2)CC1(O)C(F)(F)F (stereo unspecified) | 350 | – | –
20 | Cc1ccc(-c2ccncc2)c(C(=O)N2CCN(Cc3ccccc3)C(=O)C2)c1 | 89 | – | –
21 | Cc1ccc(-c2ccncc2)c(C(=O)N2CCC(Cc3ccccc3)C(O)C2)c1 (racemic) | 16 | – | –
22 | Cc1cccc(-c2ccncc2)c1C(=O)N1CCC(O)(Cc2ccccc2)CC1 | 7.8 | 71 | –
23 | Cc1ccc(-c2ccncc2)c(C(=O)N2CCC(O)CC2)c1 | 7700 | – | –
24 | Cc1ccc(C(=O)N2CCC(O)(Cc3ccccc3)CC2)c(-c2ccncc2)c1 | 4.4 | 65 | –
25 | Cc1cccc(C(=O)N2CCC(O)(Cc3ccccc3)CC2)c1-c1ccncc1 | 130 | 77 | –
26 | Cc1ccc(-c2ccncc2)c(C(=O)N2CCN(Cc3ccccc3)CC2)c1 | 93 | – | –
27 | Cc1ccc(-c2ccncc2)c(C(=O)N2CCC(O)(Cc3ccccc3)CC2)c1 | 2.7 | 67 | –
28 | O=C(c1ccccc1-c1ccncn1)N1CCC(O)(Cc2ccccc2)CC1 | 4.3 | 17 | microsomal CLint at 1 µM [3]: 70 µL/min/mg
29 | Cc1ccc(-c2ccncc2F)c(C(=O)N2CCC(O)(Cc3ccccc3)CC2)c1 | 17 | 77 | –
30 | COc1ccc(-c2ccncc2)c(C(=O)N2CCC(O)(Cc3ccccc3)CC2)c1 | 4.7 | 67 | –
